Source: PubChem BioAssay AID488898 (Broad Institute, 2010)
Records with an inconclusive call do not appear. The source made the active and inactive calls.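 How the source made its calls: active means fitted half-maximal caspase rise reached at or below ten times the top valid dose; inconclusive means flat fit between 30 and 70 percent, or poor fit; inactive means the rest.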

Tested on: not listed separately
Experiment: caspase activation in Bax/Bak null MEFs, dose response, counter-screen for Bcl2-A1 inhibitor project, cell-based, mouse embryonic fibroblasts, dry powder (AID 488898)
Settings: Bax/Bak-/- MEF caspase activation, CaspaseGlo luminescence, 3 h; at 135 µM (top of the series)
Procedure, shortened: (§1)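 System: Bax/Bak double-knockout mouse embryonic fibroblasts, counterscreen cell line | Amount: 2500 cells per well | Buffer or medium: RPMI-1640 growth medium with 10% FBS | Timing: 3 h at 37 °C treatment, 1 h room-temperature read | Detection: Caspase-Glo luminescence for caspase activity | Measure: Caspase activation, flagging off-target or general toxicity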

Compound | caspase activation
CC(=O)N[C@H]1[C@H](O[C@H]2CC[C@@]3(C)C(CC[C@]4(C)C3CC=C3[C@@H]5CC(C)(C)CC[C@]5(C(=O)OC5OCC(O)C(O)C5O)C(O)C[C@]34C)C2(C)C)O[C@H](COC2OCC(O)C(OC3OCC(O)C(O)C3O)C2O)[C@@H](O[C@@H]2O[C@@H](C)[C@H](O)[C@@H](O)[C@H]2O[C@@H]2O[C@@H](C)[C@H](O)[C@@H](O)[C@H]2O)[C@@H]1O (some centres undefined) | -0.158% (inactive)

Same assay, conditions: Bax/Bak-/- MEF caspase activation, CaspaseGlo luminescence, 3 h; at 150 µM (top of the series)

Compound | caspase activation
CC(C)(C)n1nc(-c2ccc(Cl)cc2)c2c(N)ncnc21 | 2.79% (inactive)
O=C(CCl)N=c1sccn1Cc1ccccc1Cl | 0.854% (inactive)
CCc1nnc(NC(=O)c2nc(S(=O)(=O)Cc3ccccc3)ncc2Cl)s1 | -0.106% (inactive)
Cc1c(C=O)c(C=O)c(C)n1Cc1ccccc1 | 1.17% (inactive)
COc1cccc(C(=O)C(C#N)=C(SC)SC)c1 | 0.208% (inactive)
Cc1cccc(CS(=O)(=O)c2ncc(Cl)c(C(=O)Nc3nnc(C(C)C)s3)n2)c1 | -0.163% (inactive)
CCc1cc2c(=O)c(-c3cnn(-c4ccccc4)c3)c(C)oc2cc1OCC(=O)Nc1cccc(C)c1 | 0.45% (inactive)
C=C1[C@@H](C)[C@H]2[C@H](Cc3ccccc3)NC(=O)[C@]23OC(=O)/C=C\[C@H](O)CCC[C@@H](C)C/C=C/[C@H]3[C@@H]1O | 0.116% (inactive)
O=C(Oc1cccc(/C=N/Nc2nc(Nc3ccccc3)nc(N3CCOCC3)n2)c1)c1ccco1 | 0.146% (inactive)
COc1cc(/C=C(/C#N)c2nc3ccccc3[nH]2)ccc1OCC(=O)Nc1ccccc1C(C)C | 1.27% (inactive)
Cc1c(CCOC(=O)c2ccc(N3CCOCC3)c([N+](=O)[O-])c2)sc[n+]1CC#N | 0.688% (inactive)
C/C1=C/C(=O)O[C@@H]2C[C@@H](CC[C@H](C)/C=C\CC1)O[C@@](O)(C1CSC(=O)N1)C2 (some centres undefined) | 1.16% (inactive)
Cc1ccc(CS(=O)(=O)c2ncc(Cl)c(C(=O)Nc3nnc(C(C)C)s3)n2)cc1 | -0.479% (inactive)
Cc1ccc(Sc2c([N+](=O)[O-])c(=O)n(C)c3ccccc23)cc1 | 1% (inactive)
Cn1c(=NC(=O)CCl)sc2ccccc21 | 0.685% (inactive)
C=C1[C@@H](C)[C@H]2[C@H](Cc3ccccc3)NC(=O)[C@]23[C@H](OC(C)=O)/C=C/[C@](C)(O)C(=O)[C@@H](C)C/C=C/[C@H]3[C@@H]1O | 0.127% (inactive)
CC(=O)OC(C)(C)/C=C/C(=O)[C@](C)(O)C1[C@H](O)C[C@@]2(C)C3CC=C4C(C[C@H](O)C(=O)C4(C)C)[C@]3(C)C(=O)C[C@]12C (some centres undefined) | 0.556% (inactive)
CCSc1nnc(NC(=O)c2nc(S(=O)(=O)Cc3ccc(F)cc3)ncc2Cl)s1 | -0.717% (inactive)
Nc1nc(F)nc2c1ncn2[C@@H]1O[C@H](CO)[C@@H](O)[C@H]1O | -0.0553% (inactive)
CCOC(=O)CSC1=N/C(=C/c2ccc(-n3cncn3)cc2)C(=O)N1C(C)=O | -0.0192% (inactive)

Tested on: Bax/Bak-/- MEF caspase activation, CaspaseGlo luminescence, 3 h
Experiment: as above
Settings: not given
Procedure, shortened: as §1

Compound | AC50
Cc1cccc(NC(=O)/C(C#N)=C/c2cn(CC(=O)NCc3ccco3)c3ccccc23)c1 | 4.78 µM
COc1ccc(N(C(=O)CCl)C(C(=O)NCCc2ccccc2)c2cccs2)cc1Cl (centres undefined) | 24.9 µM
Cc1cc(C(=O)CCl)c(C)n1CCc1ccc(Cl)cc1 | 13.3 µM
